These results are taken from ChEMBL document CHEMBL2150998, “Antibiotic and antimalarial quinones from fungus-growing ant-associated Pseudonocardia sp” (J Nat Prod, 2012).

For one test, the system named is Plasmodium berghei. The experiment in a line: Antiplasmodial activity against luciferase-expressing sporozoite of Plasmodium berghei ANKA infected in human HepG2 cells assessed as reduction of parasite load after 2 days. The class given is functional, organism-based. As to conditions: HepG2, 48 h. Put shortly: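 HepG2 cells (15 000/well, 384-well) were infected with 4000 luciferase-expressing P. berghei ANKA sporozoites, taken from infected Anopheles stephensi, with compounds in triplicate. Final DMSO was 1%, compounds 0–50 μg/mL, 2 days at 37 °C. Parasite load was read by Bright-Glo luminescence. IC50 came from a standard inhibition dose–response fit, mean of two independent experiments. Atovaquone was the positive control.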

The next test concerns Escherichia coli. The experiment in a line: Antibacterial activity against Escherichia coli K12 after 24 hrs. It counts as functional. As to conditions: K-12, 24 h. Put shortly: (§1)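 Overnight cultures at 30 °C in LB (E. coli, B. subtilis) or YPD (C. albicans, S. cerevisiae) were diluted to OD600 0.01. Compounds came from 5 mg/mL DMSO stocks, 2-fold serially diluted, at final 50 to 0.1 μg/mL. Growth ran 24 h at 30 °C with OD600 read-out. MIC was the lowest concentration giving <5% of maximum OD600. Assays were run in duplicate, with dynemicin A as positive control.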

A further test deals with Candida albicans. The experiment in a line: Antifungal activity against Candida albicans after 24 hrs. The class given is functional. Put shortly: as §1
A further test has as its system Saccharomyces cerevisiae. The experiment in a line: Antifungal activity against Saccharomyces cerevisiae after 24 hrs. It counts as functional. Put shortly:
as §1

The subject of a further test is Bacillus subtilis. The experiment in a line: Antibacterial activity against Bacillus subtilis 3610 after 24 hrs. It counts as functional. To be noted: subsp. subtilis str. NCIB 3610, 24 h. The procedure, abridged:
as §1

The test system of a further test is HepG2. The experiment in a line: Cytotoxicity against human HepG2 cells after 2 days by CellTiter-Glo assay. The class given is cell-based. To be noted: HepG2, 48 h. Put shortly:
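HepG2 hepatoma cells were kept in DMEM with 10% FBS and 1% antibiotic–antimycotic (37 °C, 5% CO2). 15 000 cells/well were exposed in triplicate to compounds at 0–50 μg/mL with 1% DMSO final, 2 days at 37 °C. Viability was read by CellTiter-Glo luminescence. IC50 came from a standard inhibition dose–response fit, mean of two independent experiments.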

≈ marks a conversion by molar mass, not a printed value.

In the case of `COc1cccc2c1C(=O)c1ccc3cc(C)cc(O[C@@H]4O[C@H](C(=O)O)[C@@H](O)[C@H](O)[C@H]4O)c3c1C2=O` [PSEUDONOCARDONE B], the IC50 was 50 µM in the test on Plasmodium berghei and > 100 µM with HepG2. Besides, the MIC against Escherichia coli, against Candida albicans, with Saccharomyces cerevisiae and in the test with Bacillus subtilis was > 50 µg/mL in each case.

`COC1=C(C(=O)O)[C@H](C)[C@@]23O[C@]24c2cc(O)c5c(c2N[C@H]3C#C/C=C\C#C[C@H]14)C(=O)c1c(O)ccc(O)c1C5=O` [DYNEMICIN A]: the MIC against Escherichia coli was determined as 0.313 µg/mL (≈ 0.582 µM); against Candida albicans, 0.156 µg/mL (≈ 0.29 µM); in the test with Saccharomyces cerevisiae it was 0.156 µg/mL (≈ 0.29 µM); in the test on Bacillus subtilis it was 0.00016 µg/mL (≈ 0.000298 µM).

For the compound `COc1cccc2c1C(=O)c1ccc3cc(C)cc(O)c3c1C2=O`, the IC50 in the test with Plasmodium berghei is 3 µM; in the test on HepG2, 36.1 µM. For the same compound, the MIC against Escherichia coli is > 50 µg/mL; against Candida albicans, > 50 µg/mL; in the test with Saccharomyces cerevisiae, > 50 µg/mL; against Bacillus subtilis, 3.13 µg/mL (≈ 9.83 µM).

As for `COc1cccc2c1C(=O)c1ccc3cc(C)c(O[C@@H]4O[C@H](C(=O)O)[C@@H](O)[C@H](O)[C@H]4O)c(O)c3c1C2=O` [PSEUDONOCARDONE C], the IC50 with Plasmodium berghei and with HepG2 was > 100 µM throughout. Besides, the minimum inhibitory concentration (MIC) in the test on Escherichia coli, against Candida albicans, with Saccharomyces cerevisiae and against Bacillus subtilis was > 50 µg/mL in each case.

As to `COc1cccc2c1C(=O)c1ccc3cc(C)cc(O[C@@H]4O[C@H](C(=O)O)[C@@H](O)[C@H](O)[C@H]4O)c3c1C2O` (relative stereo), the IC50 in the test on Plasmodium berghei is 38 µM; in the test with HepG2, > 100 µM. Also, the minimum inhibitory concentration (MIC) in the test on Escherichia coli, in the test with Candida albicans, against Saccharomyces cerevisiae and against Bacillus subtilis was > 50 µg/mL each time.

With `COc1cccc2c1C(=O)c1ccc3c(c1C2=O)C(=O)C[C@](C)(O)C3`, the concentration for half-maximal inhibition (IC50) is 18.5 µM with Plasmodium berghei and > 100 µM with HepG2. In addition, the MIC is > 50 µg/mL against Escherichia coli, > 50 µg/mL with Candida albicans, > 50 µg/mL with Saccharomyces cerevisiae and 25 µg/mL (≈ 74.3 µM) against Bacillus subtilis.

As usually defined, the IC50 is the midpoint of a concentration-inhibition curve. For orientation: MIC means the lowest concentration that inhibits growth of the organism. Lower therefore signals greater potency.
